The nature of series [1]: Cytotoxicity against mouse V-Src -transformed NIH/3T3 cells at 2.5 uM by trypan blue exclusion with phase contrast microscopy. It is filed as cell-based. To be noted: nih3t3, 2.5 µM.
The test system of series [2] is U-251. Briefly: Induction of apoptosis in human U251MG cells assessed as PARP level at 8 uM after 24 to 48 hrs by immunoblot analysis. It is filed as functional, cell-based. (A western blot detects proteins with antibodies after separation by electrophoresis.)
Series [3] has as its target Signal transducer and activator of transcription 3 (Mus musculus) (UniProt P42227). Briefly: Inhibition of Stat3 dimer DNA binding activity in mouse NIH3T3/vSrc nuclear extract at 10 uM preincubated for 30 mins followed by addition of radiolabeled probe hSIE for 30 mins by EMSA in presence of 50 uM Cys. A general note: In EMSA bound probe runs differently from free probe, usually more slowly.

Series [4] is described as follows: Cytotoxicity against mouse NIH/3T3 cells at 1 uM by trypan blue exclusion with phase contrast microscopy. It counts as cell-based. To be noted: nih3t3, 1 µM.
The nature of series [5]: Decrease in TxR1 cytoplasmic isoform 3 expression in human U251MG cells at 5 uM for 1 hr by mass spectrometry relative to control. It counts as functional, cell-based. To be noted: U-251. The essentials:
(§1)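 Global proteomic mass spectrometry of lysates from U251MG cells treated 1 h with 5 μM compound; protein levels expressed relative to DMSO-treated cells.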

The nature of series [6]: Decrease in G6PD expression in human U251MG cells at 5 uM for 1 hr by mass spectrometry relative to control. It is filed as functional, cell-based. As to conditions: U-251. Summed up: (§2)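 U251MG cells treated 1 h with 5 μM compound; whole-cell lysates analyzed by global proteomics mass spectrometry; protein levels expressed relative to DMSO-treated cells.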
The nature of series [7]: Cytotoxicity against mouse V-Src -transformed NIH/3T3 cells at 1 uM by trypan blue exclusion with phase contrast microscopy. It is filed as cell-based. As to conditions: nih3t3, 1 µM.
For series [8], the system named is U-251. In words: Induction of apoptosis in human U251MG cells assessed as cleaved caspase 3 level at 8 uM after 24 to 48 hrs by immunoblot analysis. It is filed as functional, cell-based.
A short description of series [9]: Cell cycle arrest in human U251MG cells assessed as accumulation at G2/M phase at 5 uM for 15 hrs by flow cytometry. It counts as functional, cell-based. To be noted: U-251. On the technique in general: In flow cytometry, cells or beads pass a laser one at a time.
Series [10] concerns the target T1, Signal transducer and activator of transcription 3 (Homo sapiens, UniProt P40763). Briefly: Inhibition of Stat3 activity in human U251MG cells assessed as decrease in Mcl-1 expression at 5 uM after 24 hrs by immunoblot analysis. It is filed as cell-based. To be noted: U-251. Summed up:
(§3)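 U251MG cells treated with 5 μM compound for 0–24 h. Whole-cell lysates immunoblotted for pStat3, Stat3, c-Myc, Bcl-2, Bcl-xL, Mcl-1, GAPDH. Control was 0.025% DMSO.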

Series [11] deals with T1, Signal transducer and activator of transcription 3. Briefly: Inhibition of Stat3 activity in human U251MG cells assessed as decrease in Bcl-xl expression at 5 uM after 24 hrs by immunoblot analysis. It counts as cell-based. As to conditions: U-251. The essentials: as §3
In series [12] the target is Heat shock protein 105 kDa (Homo sapiens) (UniProt Q92598). Briefly: Decrease in Hsp105 expression in human U251MG cells at 5 uM for 1 hr by mass spectrometry relative to control. It counts as functional, cell-based. As to conditions: U-251. Summed up: as §2
Series [13] has as its target T1, Signal transducer and activator of transcription 3. In words: Inhibition of Stat3 activity in human U251MG cells assessed as decrease in c-Myc expression at 5 uM after 24 hrs by immunoblot analysis. To be noted: U-251. It is filed as cell-based. Summed up:
as §3

The target is the same in series [14]. Briefly: Inhibition of Stat3 phosphorylation in human U251MG cells transfected with Stat3 flag-tagged DNA-binding domain at 5 uM after 1.5 hrs by immunoblot analysis. It counts as cell-based. As to conditions: U-251. The essentials:
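U251MG cells transiently transfected with 7.5–21 μg FLAG-Stat3 NTD, CCD, DBD or CTD plasmid, or pcDNA3 mock. Re-seeded 24 h later; after another 18 h, treated with or without 5 μM compound for 1.5 h. Whole-cell lysates immunoblotted for FLAG, pY705Stat3, Stat3, GAPDH. 0.025% DMSO control. Representative of 2 independent determinations.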

Series [15] is described as follows: Cytotoxicity against mouse NIH/3T3 cells after 72 hrs by cyquant cells. It counts as cell-based. As to conditions: NIH3T3, 72 h. The essentials: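 CyQuant proliferation assay after 72 h compound exposure of cultured cells; relative viability normalized to DMSO-treated control; IC50 values derived. Glioma lines grown in RPMI or DMEM with 10% FBS and 1% nonessential amino acids.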

The target of series [16] is Tyrosine-protein kinase JAK2 (Homo sapiens) (UniProt O60674). In words: Modulation of Jak2 phosphorylation in human U251MG cells at 5 uM after 0.5 to 24 hrs by immunoblot analysis. It is filed as cell-based. To be noted: U-251. Summed up: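 U251MG glioma cells (RPMI or DMEM, 10% FBS, 1% nonessential amino acids) treated with 5 μM compound for 0–24 h; 0.025% DMSO control. Whole-cell lysates of equal total protein immunoblotted for pErk1/2, Erk1/2, pJAK2 and JAK2 with β-actin or GAPDH loading controls. Representative of 2–4 independent determinations.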

Series [17] can be described thus: Decrease in vimentin expression in human U251MG cells at 5 uM for 1 hr by mass spectrometry relative to control. It is filed as functional, cell-based. To be noted: U-251. The essentials: as §1
Series [18] concerns the target T1, Signal transducer and activator of transcription 3. Briefly: Inhibition of Stat3 activity in human U251MG cells assessed as decrease in Bcl-2 expression at 5 uM after 24 hrs by immunoblot analysis. As to conditions: U-251. It is filed as cell-based. The essentials: as §3

Here are results for two compounds from ChEMBL document CHEMBL3627612, “Hirsutinolide Series Inhibit Stat3 Activity, Alter GCN1, MAP1B, Hsp105, G6PD, Vimentin, TrxR1, and Importin α-2 Expression, and Induce Antitumor Effects against Human Glioma” (J Med Chem, 2015).

Structures are written as SMILES. Calls of active or inactive are those of the source. No cut-off for these calls is given here.

By IC50 is commonly meant the concentration at which inhibition is half-maximal. A high value points to lower potency.

T1 sequence (P40763 whole entry): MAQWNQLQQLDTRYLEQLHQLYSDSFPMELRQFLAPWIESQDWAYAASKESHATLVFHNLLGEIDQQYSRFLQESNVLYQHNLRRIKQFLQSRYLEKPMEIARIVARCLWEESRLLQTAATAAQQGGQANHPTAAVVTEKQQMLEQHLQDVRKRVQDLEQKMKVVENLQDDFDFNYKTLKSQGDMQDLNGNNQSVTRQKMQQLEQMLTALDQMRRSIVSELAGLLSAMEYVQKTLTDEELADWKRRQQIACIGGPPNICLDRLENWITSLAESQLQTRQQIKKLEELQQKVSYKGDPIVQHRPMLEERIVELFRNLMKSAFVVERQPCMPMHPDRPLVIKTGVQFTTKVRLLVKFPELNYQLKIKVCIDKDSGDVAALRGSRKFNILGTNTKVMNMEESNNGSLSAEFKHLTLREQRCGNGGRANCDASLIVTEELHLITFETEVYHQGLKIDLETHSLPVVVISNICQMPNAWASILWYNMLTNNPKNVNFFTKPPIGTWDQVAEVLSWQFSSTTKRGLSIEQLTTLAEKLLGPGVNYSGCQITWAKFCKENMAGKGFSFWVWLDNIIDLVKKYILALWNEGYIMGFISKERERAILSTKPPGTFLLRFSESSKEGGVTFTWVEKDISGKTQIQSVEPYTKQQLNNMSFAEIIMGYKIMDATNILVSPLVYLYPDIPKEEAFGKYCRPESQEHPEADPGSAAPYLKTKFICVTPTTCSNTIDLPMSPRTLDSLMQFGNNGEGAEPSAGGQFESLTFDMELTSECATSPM
Chain of Heat shock protein 105 kDa (Homo sapiens) (Q92598 whole entry): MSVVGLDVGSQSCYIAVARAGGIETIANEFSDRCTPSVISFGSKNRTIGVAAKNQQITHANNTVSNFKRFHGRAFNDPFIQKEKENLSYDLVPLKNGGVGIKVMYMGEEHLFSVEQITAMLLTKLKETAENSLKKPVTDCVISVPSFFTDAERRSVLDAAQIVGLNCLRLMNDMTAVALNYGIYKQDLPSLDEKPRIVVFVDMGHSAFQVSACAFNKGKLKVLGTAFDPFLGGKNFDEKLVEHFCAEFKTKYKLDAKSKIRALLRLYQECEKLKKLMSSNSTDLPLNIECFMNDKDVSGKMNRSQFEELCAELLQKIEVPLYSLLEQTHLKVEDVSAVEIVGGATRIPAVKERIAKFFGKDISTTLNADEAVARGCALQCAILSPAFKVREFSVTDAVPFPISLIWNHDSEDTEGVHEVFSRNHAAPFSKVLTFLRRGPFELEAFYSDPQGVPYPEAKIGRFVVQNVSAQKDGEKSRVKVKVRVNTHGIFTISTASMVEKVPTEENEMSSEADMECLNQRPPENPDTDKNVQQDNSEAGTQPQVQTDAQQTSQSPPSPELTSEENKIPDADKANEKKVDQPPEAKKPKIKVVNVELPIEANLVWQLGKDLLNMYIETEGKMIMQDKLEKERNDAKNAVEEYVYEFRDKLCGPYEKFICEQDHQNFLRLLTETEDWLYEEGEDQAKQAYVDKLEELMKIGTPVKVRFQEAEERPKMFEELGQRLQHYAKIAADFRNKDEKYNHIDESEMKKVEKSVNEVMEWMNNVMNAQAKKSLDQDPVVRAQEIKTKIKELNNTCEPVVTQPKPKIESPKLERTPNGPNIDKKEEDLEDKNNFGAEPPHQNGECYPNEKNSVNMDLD
Chain of Tyrosine-protein kinase JAK2 (Homo sapiens) (O60674 whole entry): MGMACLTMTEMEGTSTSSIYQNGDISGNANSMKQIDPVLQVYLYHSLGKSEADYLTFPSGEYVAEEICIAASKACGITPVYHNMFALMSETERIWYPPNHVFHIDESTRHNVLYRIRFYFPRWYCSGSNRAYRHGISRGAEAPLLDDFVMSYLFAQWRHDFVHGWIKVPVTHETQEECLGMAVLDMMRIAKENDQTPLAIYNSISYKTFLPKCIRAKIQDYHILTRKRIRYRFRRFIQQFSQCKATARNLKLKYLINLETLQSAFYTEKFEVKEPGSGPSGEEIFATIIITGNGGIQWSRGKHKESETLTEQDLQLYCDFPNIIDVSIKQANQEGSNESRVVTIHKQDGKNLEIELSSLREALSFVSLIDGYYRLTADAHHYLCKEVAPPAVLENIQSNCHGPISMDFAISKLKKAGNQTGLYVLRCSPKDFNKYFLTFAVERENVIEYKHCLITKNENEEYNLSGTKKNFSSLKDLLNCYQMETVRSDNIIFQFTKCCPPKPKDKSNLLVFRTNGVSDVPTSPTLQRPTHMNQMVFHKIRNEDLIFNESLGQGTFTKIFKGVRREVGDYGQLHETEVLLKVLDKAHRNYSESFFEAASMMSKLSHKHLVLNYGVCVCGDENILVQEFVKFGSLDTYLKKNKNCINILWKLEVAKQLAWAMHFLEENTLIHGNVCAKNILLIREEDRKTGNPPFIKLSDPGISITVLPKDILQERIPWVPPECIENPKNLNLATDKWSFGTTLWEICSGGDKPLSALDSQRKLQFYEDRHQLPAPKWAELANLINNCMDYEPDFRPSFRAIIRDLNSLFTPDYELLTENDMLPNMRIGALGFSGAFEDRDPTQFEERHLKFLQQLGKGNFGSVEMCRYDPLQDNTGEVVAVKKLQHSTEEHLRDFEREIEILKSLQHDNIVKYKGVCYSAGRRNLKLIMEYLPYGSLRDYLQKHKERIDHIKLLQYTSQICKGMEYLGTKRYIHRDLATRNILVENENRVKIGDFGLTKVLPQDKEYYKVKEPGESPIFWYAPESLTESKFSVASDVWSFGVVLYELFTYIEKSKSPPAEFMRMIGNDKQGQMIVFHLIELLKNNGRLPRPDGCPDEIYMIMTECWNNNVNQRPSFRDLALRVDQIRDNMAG
Chain of Signal transducer and activator of transcription 3 (Mus musculus) (P42227 whole entry): as the sequence (P40763 whole entry) above, with E760D counted along it

Consider `C/C=C(\C)C(=O)OCC1=C2/C(=C\[C@@]3(C)CC[C@](O)(O3)[C@H](C)C[C@@H]2O)OC1=O`, for which the Activity entry in series [1] is “Toxic”; in [4] it was “Non-toxic”; in series [7] it was “Toxic”. The result in series [2] and in series [8] was inactive. The inhibition entry in series [3] is “Active”. For the same compound, the fold change (FC) in series [5] was determined as 0.305; in series [6], 0.275. Also, the outcome in series [9] was Active.

Regarding `C/C=C(\C)C(=O)O[C@H]1C[C@@H](C)[C@]2(O)CC[C@](C)(/C=C3/OC(=O)C(COC(C)=O)=C31)O2`, the inhibition result in [10], in [11], in series [13] and in series [18] was “Active” in each case. Also, the results for the fold change (FC) in series [12] and in series [17] were 0.501 and 0.308, respectively. In addition, the inhibition result in series [14] is “inactive”. For the same compound, half-maximal inhibition in series [15] (IC50) required 2000 nM. In series [16], the result was Active.
